The source of these data is ChEMBL document CHEMBL1126169, “8-Polycycloalkyl-1,3-dipropylxanthines as potent and selective antagonists for A1-adenosine receptors” (J Med Chem, 1992).

Each structure is given as a SMILES string.

The target in assay [1] is T1, Adenosine receptor A1 (Cavia porcellus, UniProt P47745).
T1 sequence (P47745 whole entry): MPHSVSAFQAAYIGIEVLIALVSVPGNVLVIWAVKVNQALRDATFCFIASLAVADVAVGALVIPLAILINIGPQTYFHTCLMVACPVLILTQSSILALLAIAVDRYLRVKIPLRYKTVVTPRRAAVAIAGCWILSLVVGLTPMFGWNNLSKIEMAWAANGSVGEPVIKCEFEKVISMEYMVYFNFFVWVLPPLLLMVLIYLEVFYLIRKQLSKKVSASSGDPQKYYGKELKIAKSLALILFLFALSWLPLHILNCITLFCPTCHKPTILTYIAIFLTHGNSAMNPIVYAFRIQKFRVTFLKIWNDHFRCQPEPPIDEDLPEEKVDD
As to the kind of experiment: Binding affinity against adenosine A1 receptor using N6-[3H]cyclohexyladenosine as radioligand in guinea pig forebrain membranes. In kind it is cell membranes, Brain membranes.

Assay [2] has as its target T2, Adenosine A2 receptor (Rattus norvegicus, UniProt P29276+P30543). Briefly: Binding affinity against adenosine A2 receptor using N-[3H]-ethyladenosin-5''-uronamide as radioligand in rat striatal membranes. The format is cell membranes.
Assay [3] concerns the target T1, Adenosine receptor A1. Briefly: Inhibition of N6-[3H]cyclohexyladenosine binding to guinea pig forebrain membrane Adenosine A1 receptor.
Assay [4] addresses T3, Adenosine receptor A1 (Rattus norvegicus, UniProt P25099).
T3 sequence (P25099 whole entry): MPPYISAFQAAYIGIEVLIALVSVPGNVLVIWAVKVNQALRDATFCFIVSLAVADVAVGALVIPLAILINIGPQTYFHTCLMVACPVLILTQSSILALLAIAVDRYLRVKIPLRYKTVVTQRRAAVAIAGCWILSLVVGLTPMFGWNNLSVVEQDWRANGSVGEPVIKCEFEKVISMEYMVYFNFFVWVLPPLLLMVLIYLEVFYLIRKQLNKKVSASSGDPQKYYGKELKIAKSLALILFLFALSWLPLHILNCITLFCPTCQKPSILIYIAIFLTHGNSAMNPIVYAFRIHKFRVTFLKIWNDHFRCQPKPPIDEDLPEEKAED
As to the kind of experiment: Binding affinity against Adenosine A1 receptor using N6-[3H]cyclohexyladenosine in rat brain membranes. In kind it is cell membranes. The gist of the method:
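Rat forebrain membranes were prepared like the guinea pig tissue. Tissue was homogenized in ice-cold 50 mM Tris-HCl pH 7.7, centrifuged at 50000g and washed. It was treated with ADA (2.0 units/mL) for 30 min at 37 °C, then used at 10 mg tissue/mL. Duplicate curves used five or more concentrations; IC50 from logit-log plots was converted to Ki by Cheng-Prusoff.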

Assay [5] has as its target Adenosine receptor A1 (Rattus norvegicus) (UniProt P25099). Briefly: Binding affinity against adenosine A1 receptor using N6-[3H]cyclohexyladenosine as radioligand in rat brain membranes.
Assay [6] is described as follows: Binding affinity against adenylate cyclase using N-[3H]-ethyl adenosine-5-uronamide as radioligand in human platelet membranes. The format is cell membranes.
Assay [7] is described as follows: Inhibitory activity against adenylate cyclase using (R)-N6-(2-[3H]-phenyl-1-methylethyladenosine as radioligand in rat adipocytes. In kind it is cell-based.
The target of assay [8] is T1, Adenosine receptor A1. Briefly: Binding affinity against Adenosine A1 receptor using N6-[3H]cyclohexyladenosine in guinea pig forebrain membranes. In kind it is cell membranes, Brain membranes. The gist of the method: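 Guinea pig forebrain membranes in 50 mM Tris-HCl pH 7.7, pretreated with adenosine deaminase (2.0 units/mL, 30 min, 37 °C), 10 mg tissue per tube. Incubated with 1.1 nM [3H]cyclohexyladenosine, final DMSO <0.9%, for 90 min at 25 °C, then GF/C filtration and scintillation counting. Nonspecific binding defined with 10 µM R-PIA.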

Assay [9] concerns the target T2, Adenosine A2 receptor. As to the kind of experiment: Binding affinity against Adenosine A2 receptor using N-[3H]-ethyladenosin-5''-uronamide in rat striatal membranes. In kind it is cell membranes, Striatum, Membrane.
The target in assay [10] is T1, Adenosine receptor A1. As to the kind of experiment: Binding affinity against Adenosine A1 receptor using N6-[3H]cyclohexyladenosine in guinea pig membranes. In kind it is cell membranes.

Usually Ki stands for the dissociation constant of the complex between target and ligand, obtained from inhibition or displacement. Low values mean a stronger hold on the target, high ones a looser hold on the target.

Consider `OC[C@H]1OC(n2cnc3c(NC45C[C@H]6C[C@@H](C4)C[C@@H](C5)C6)ncnc32)[C@H](O)[C@@H]1O` (some centres not stated), for which, in assay [1], affinity was put at a Ki of 73 nM.

`CCCn1c(=O)c2nc(-c3cc4ccccc4o3)[nH]c2n(CCC)c1=O`: the Ki is > 10000 nM in [1] and 1200 nM in [2].

As for `CCCn1c(=O)c2nc([C@H]3CC4C=CC3C4)[nH]c2n(CCC)c1=O` (some centres not stated), the Ki in assay [1] was determined as 3.4 nM; in assay [2], 210 nM.

`CCCn1c(=O)c2[nH]c(C[C@H]3CC4CCC3C4)nc2n(CCC)c1=O` (some centres not stated) registered a Ki in [1] of 80 nM.

For `CCCn1c(=O)c2nc(-c3cccn3C)[nH]c2n(CCC)c1=O`, the Ki in assay [1] was determined as 140 nM; in assay [2] it was 6000 nM.

For the compound `CCCn1c(=O)c2nc(C(O)(CC)CC)[nH]c2n(CCC)c1=O`, the Ki in [1] turned out to be 170 nM; in assay [2], 12000 nM.

In the case of `OC[C@H]1O[C@@H](n2cnc3c(NC4CC5CCC4C5)ncnc32)[C@H](O)[C@@H]1O` (some centres not stated), the results for the Ki in assay [3] and in assay [4] were 0.7 nM and 0.91 nM, respectively.

Turning to `CCC(CC)Nc1ncnc2c1ncn2C1O[C@H](CO)[C@@H](O)[C@H]1O` (some centres not stated), the Ki in assay [5] amounted to 0.75 nM.

As to `CCCn1c(=O)c2nc(C(C)(O)CC)[nH]c2n(CCC)c1=O` (configuration not stated), the Ki in assay [1] turned out to be 240 nM; in assay [2], 21000 nM.

`Cn1c(=O)c2[nH]cnc2n(C)c1=O`: the Kb in assay [6] was 5.7 µM; in [7] it was 4800 nM.

`CC1(Nc2ncnc3c2ncn3C2O[C@H](CO)[C@@H](O)[C@H]2O)CCCCC1` (some centres not stated): in assay [5], the Ki turned out to be 70 nM.

Turning to `CCCn1c(=O)c2nc(C(C)(C)CCC)[nH]c2n(CCC)c1=O`, the figures for the Ki in assay [1] and in assay [2] were 25 nM and 2200 nM, respectively.

For the compound `CC(C)Nc1ncnc2c1ncn2[C@@H]1O[C@H](CO)[C@@H](O)[C@H]1O`, in [1], the affinity corresponds to a Ki of 1.9 nM.

Consider `Cn1c(=O)c2[nH]c(C34CC5CC(CC3C5)C4)nc2n(C)c1=O`, for which the affinity in assay [1], expressed as Ki, was 41 nM.

For the compound `CC[C@H](C)Nc1ncnc2c1ncn2C1O[C@H](CO)[C@@H](O)[C@H]1O` (single isomer, unassigned), in [3], the Ki came to 0.8 nM.

For `CCCn1c(=O)c2nc(-c3cnns3)[nH]c2n(CCC)c1=O`, the Ki in assay [8] was 4.4 µM; in assay [9], > 10 µM.

Turning to `CCCn1c(=O)c2nc(CC(C)(C)C)[nH]c2n(CCC)c1=O`, the Ki in assay [1] came out at 49 nM; in [2], 6000 nM.

Consider `Cn1c(=O)c2c(ncn2C)n(C)c1=O` [CAFFEINE], for which, in assay [1], affinity was put at a Ki of 100000 nM.

In the case of `CCCn1c(=O)c2nc(C3Cc4ccccc4C3)[nH]c2n(CCC)c1=O`, the Ki stood at 220 nM in [1] and 1700 nM in assay [2].

In turn, `CC(C)Cn1c(=O)n(C)c(=O)c2[nH]c(C34CC5CC(CC3C5)C4)nc21` gave a Ki in [3] of 15 nM.

For `CCCn1c(=O)c2nc(-c3ccco3)[nH]c2n(CCC)c1=O`, the values for the Ki in assay [1] and in [2] were 560 nM and 530 nM, respectively.

For the compound `CCCn1c(=O)c2nc(-c3cc4ccccc4s3)[nH]c2n(CCC)c1=O`, the Ki in assay [1] and in assay [2] was > 100000 nM in each case.

As to `CCCn1c(=O)c2nc[nH]c2n(CCC)c1=O`, the Ki in assay [3] was found to be 1400 nM; in assay [10], 1000 nM. Further, the Kb in [7] was 940 nM.

For the compound `CC(C)(C)CNc1ncnc2c1ncn2C1O[C@H](CO)[C@@H](O)[C@H]1O` (some centres not stated), affinity in assay [1] was put at a Ki of 17 nM.

`CCCn1c(=O)c2nc(-c3cc(S(=O)(=O)[O-])co3)[nH]c2n(CCC)c1=O.[K+]`: the Ki in assay [8] and in assay [9] was > 10 µM each time.

The compound `OC[C@H]1OC(n2cnc3c(NCC4CC4)ncnc32)[C@H](O)[C@@H]1O` (some centres not stated) had a Ki in [5] of 0.75 nM.

For `CCCn1c(=O)c2[nH]c(C34C[C@H]5C[C@@H](C3)C[C@@H](C4)C5)nc2n(CCC)c1=O`, in assay [1], affinity was put at a Ki of 13 nM.

As to `CC(C)(C)Nc1ncnc2c1ncn2C1O[C@H](CO)[C@@H](O)[C@H]1O` (some centres not stated), in [1], the Ki is 20 nM.

Turning to `CCCn1c(=O)[nH]c(=O)c2[nH]c(C34CC5CC(CC3C5)C4)nc21`, the Ki was 370 nM in assay [3] and > 100 µM in assay [9].

For the compound `CCCn1c(=O)c2nc(CC3CC3)[nH]c2n(CCC)c1=O`, the Ki in assay [1] was determined as 120 nM; in assay [2], 1200 nM.

Turning to `CCCn1c(=O)c2nc(C(C)(C)CC)[nH]c2n(CCC)c1=O`, the figures for the Ki in assay [1] and in [2] were 23 nM and 1000 nM, respectively.

Turning to `CCCn1c(=O)c2nc(C3C(C)(C)CCC3(C)C)[nH]c2n(CCC)c1=O`, the Ki in assay [2] is recorded as > 100000 nM.

In assay [3], `OC[C@H]1OC(n2cnc3c(NC(C4CC4)C4CC4)ncnc32)[C@H](O)[C@@H]1O` (some centres not stated) displayed a Ki of 0.75 nM.

In assay [1], `CCCCn1c(=O)c2nc(C34CC5CC(CC3C5)C4)[nH]c2n(CCCC)c1=O` registered a Ki of 10 nM.

As for `CCCn1c(=O)c2nc(C(C)(C)C)[nH]c2n(CCC)c1=O`, the Ki in [1] stood at 31 nM; in assay [2], 2300 nM.

As to `CCCC(CCC)Nc1ncnc2c1ncn2C1O[C@H](CO)[C@@H](O)[C@H]1O` (some centres not stated), in [1], the Ki is 3.3 nM.

On to `CCCn1c(=O)c2nc(C3CCC4CCCC43)[nH]c2n(CCC)c1=O` (configuration not stated), for which the Ki came out at 5.6 nM in assay [3], 3.5 nM in [1], 330 nM in [2] and 0.56 µM in [9].

Consider `CCCn1c(=O)c2nc(C3CC4CCC3C4)[nH]c2n(CCC)c1=O` (configuration not stated), for which, in assay [3], the Ki came to 4.4 nM.

Take `CCCn1c(=O)c2nc(-c3cccs3)[nH]c2n(CCC)c1=O`: the Ki in assay [1] turned out to be 210 nM; in [2] it was 1900 nM.

On to `CCCn1c(=O)c2nc(CC34C[C@H]5C[C@@H](C3)C[C@@H](C4)C5)[nH]c2n(CCC)c1=O`, for which the Ki in [1] is 880 nM; in assay [2], > 100000 nM.

As to `CCC(C)(C)Nc1ncnc2c1ncn2C1O[C@H](CO)[C@@H](O)[C@H]1O` (some centres not stated), the Ki in assay [3] was 16 nM.

As for `CCCn1c(=O)c2nc(-c3nn[nH]n3)[nH]c2n(CCC)c1=O`, the inhibitory constant (Ki) was > 10000 nM in [1] and > 100000 nM in assay [2].

As for `CCCn1c(=O)c2nc(-c3cc4ccccc4n3C)[nH]c2n(CCC)c1=O`, the Ki in assay [1] and in assay [2] was > 100000 nM throughout.

With `CCCn1c(=O)c2nc(C3c4ccccc4-c4ccccc43)[nH]c2n(CCC)c1=O`, the results for the Ki in assay [8] and in assay [9] were 2.9 µM and > 100 µM, respectively.

Take `CC[C@@H](C)Nc1ncnc2c1ncn2[C@@H]1O[C@H](CO)[C@@H](O)[C@H]1O`: the affinity in [3] corresponds to a Ki of 1.3 nM.

As to `CCCn1c(=O)c2nc(-c3cnsn3)[nH]c2n(CCC)c1=O`, the Ki in [2] was > 10000 nM.

Consider `CCCn1c(=O)c2nc(-c3csc(C)n3)[nH]c2n(CCC)c1=O`, for which the Ki in assay [1] amounted to 410 nM; in [2], 2300 nM.

For `CCCn1c(=O)c2nc([C@@H]3CC4C=CC3C4)[nH]c2n(CCC)c1=O` (some centres not stated), the Ki was 4.3 nM in [1] and 480 nM in assay [2].

Consider `CCCn1c(=O)c2nc([C@@H]3CC4CCC3C4)[nH]c2n(CCC)c1=O` (some centres not stated), for which the Ki in assay [1] was determined as 3.8 nM; in assay [2], 440 nM.

For the compound `CCCn1c(=O)c2nc(C3(C)CCCCC3)[nH]c2n(CCC)c1=O`, the Ki was 11 nM in [1] and 1200 nM in assay [2].
